# proKLK7 act = proKLK7 (human) activation, primary screen. P49862. purified proKLK7, EDANS-DABCYL substrate fluorescence; 100% is mature enzyme control, 0% vehicle. activation, % at 7 µM. 370,000 tested, 0.9% active. AID 652039;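 active = activation above the mean of all tested compounds plus 3 SD, computed per campaign excluding outliers beyond control limits, cut at about 13% in these data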
# Target sequence (P49862 whole entry, looked up): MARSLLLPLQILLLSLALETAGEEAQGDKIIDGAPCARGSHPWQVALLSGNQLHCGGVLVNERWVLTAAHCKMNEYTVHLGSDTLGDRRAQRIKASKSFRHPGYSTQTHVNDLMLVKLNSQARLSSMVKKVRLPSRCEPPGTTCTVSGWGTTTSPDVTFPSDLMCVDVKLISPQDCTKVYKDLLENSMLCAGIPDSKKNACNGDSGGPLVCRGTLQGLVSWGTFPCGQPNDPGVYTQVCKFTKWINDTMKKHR
# MIN6 prolif = MIN6 beta-cell proliferation induction; 330,000 tested, 0.29% active; AID 2380; proliferation, % at 10 µM; MIN6 cells proliferation, ATPlite luminescence, 48 h; cells starved in 0.2% serum; 100% = growth in 10% serum;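 active = compounds whose signal lies at least 3.5 SD above the mean of all wells on their plate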;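 note: 0% = DMSO-treated cells in low-serum medium and 100% = 10% serum control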
# V-ATPase pH = yeast V-ATPase proton transport regulation by pHLuorin. S. cerevisiae, pHLuorin cytosolic pH fluorescence. response, % at 10 µM. 350,000 tested, 0.37% active. AID 504577; in the data active = response mostly above about 7.3%, no sharp cut-off; inactive = mostly below about 5.4%; note: actives read high
# Rce1 inh = blocks yeast Ras-converting enzyme; calls only; AID 2563; Q03530; yeast membranes, quenched prenylated peptide cleavage fluorescence; 290,000 tested, 0.27% active;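 active = fall in fluorescence gain of 50% or more versus controls, with final raw signal at or below 3038400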;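 note: plate controls were neutral control wells for no effect and wells lacking membranes for full effect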
# Target sequence (Q03530 whole entry, looked up): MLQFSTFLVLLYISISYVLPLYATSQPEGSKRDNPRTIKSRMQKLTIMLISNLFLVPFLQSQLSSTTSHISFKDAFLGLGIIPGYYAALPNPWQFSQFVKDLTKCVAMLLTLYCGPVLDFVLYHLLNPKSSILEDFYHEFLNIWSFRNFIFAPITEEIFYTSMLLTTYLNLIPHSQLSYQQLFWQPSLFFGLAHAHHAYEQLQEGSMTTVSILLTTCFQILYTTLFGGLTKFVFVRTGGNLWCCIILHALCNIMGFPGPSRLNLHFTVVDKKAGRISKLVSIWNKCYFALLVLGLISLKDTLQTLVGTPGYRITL
# CR mimetic SO = lowers age-related superoxide in aged yeast cells | S. cerevisiae aged cells, superoxide DHE fluorescence; stronger effect = lower value | superoxide response (% of plate mean), % at 10 µM | 330,000 tested, 0.18% active | AID 2690;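 active = superoxide response under a set limit, about three screen SD below normal, cut at about 65% in these data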;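 note: yeast aged for seven days with compound at 30 °C before DHE staining; 100% = average MFI of all compound-treated wells on the plate with controls excluded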
# T cell HTS = modulates CD8 T cell binding to vesicles | 2C CD8+ T cell-vesicle binding, flow cytometry; stronger effect = lower value | response (vesicle binding), % at 7 µM | 330,000 tested, 0.068% active;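 active = response, share of CD8 T cells binding vesicles, and their 90th percentile fluorescence all below set limits, cut at about 80% in these data, passing the limit was not always enough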;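 note: values below 100% mean blocked vesicle binding to the CD8+ T cells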
#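 Assay system: 2C TCR transgenic mouse naive CD8+ T cells, MACS-purified | Read-out: CD8+ gate FL2 mean fluorescence as % of same-row positive control | Signal: High-throughput flow cytometry with anti-B7-1 and anti-CD8 staining | Timing: Binding step 1.5 h, 37 °C, antibody labelling 20 min, ice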
# proKLK7 act conf = confirmation of human kallikrein-7 zymogen activators; shares compounds with proKLK7 act; purified proKLK7, EDANS-DABCYL substrate fluorescence; scaled: vehicle 0, mature enzyme 100; activation, % at 7 µM; 3,200 tested, 68% active;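 active = activation, as change over the incubation, above the mean of all tested compounds plus 3 SD, cut at about 13% in these data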
# EDANS-DABCYL int = fluorescence interference counter-screen for KLK7 activators. activation, % at 7 µM. 3,200 tested, 80% active. EDANS-DABCYL substrate fluorescence interference, no enzyme, 4 h; solvent 0%, active enzyme control 100%. shares compounds with proKLK7 act;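 active = activation above the all-compound mean plus 3 SD, ignoring values outside control-based bounds, cut at about 4.8% in these data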;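 note: value is the 4 h activation minus the activation read at time zero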
# EDANS interf = optically interferes with EDANS-DABCYL fluorescence, kallikrein-7 activator counter-screen; shares compounds with proKLK7 act; EDANS-DABCYL peptide fluorescence interference, no enzyme; EC50, µM; 250 tested, 20% active; AID 720493;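 active = compounds that raise the fluorescence signal in this interference counterscreen, with EC50 at or below 10 µM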;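 note: intact quenched peptide substrate alone read at 355 nm excitation and 520 nm emission; signal is fluorescence gain from T0 to T4 after four hours at room temperature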
# Active calls of the source: *; i = inactive; ? = inconclusive; . = no result given. In the library only some 1.9% were active in any assay of this set; here they are far more common.
SMILES,proKLK7 act,MIN6 prolif,V-ATPase pH,Rce1 inh,CR mimetic SO,T cell HTS,proKLK7 act conf,EDANS-DABCYL int,others
COC(=O)c1cc(=O)c2c(ccc3oc(=O)ccc32)[nH]1,172*,.,.,.,.,.,220*,220*,
COc1ccc(/C(N)=N/OC(=O)Cc2ccc(C)cc2)cc1,0,-1,-1,i,104,309,.,.,
Nc1ccc(-c2nc3c(Cl)cc(N)cc3[nH]2)cc1,42*,-1,-2,i,91,188,79*,69*,
O=C(NC1CCCCCC1)c1cc2c(=O)n3ccccc3nc2s1,25*,6,-4,i,101,i,16*,7.9*,EDANS interf=>70
CC(C)c1ccc(OC[C@@H](O)CN2CCC(C(O)(c3ccccc3)c3ccccc3)CC2)cc1,0,.,.,.,.,.,.,.,
CCOc1cc(C(=O)Nc2ccc(S(=O)(=O)N3CCCCC3)cc2)ccc1OCC(=O)N1CCOCC1,20*,-3,-3,i,99,600,14*,15*,
O=C(N[C@H](C(=O)N1CCC[C@H]1C(=O)NCCc1ccccc1Cl)C1CCCCC1)c1cccs1,0,.,.,.,.,.,.,.,
COc1cccc(/C=C2/Sc3ccc(C(=O)NC4CC4)cc3NC2=O)c1,-1,.,.,.,.,.,.,.,
CCN1C(=O)c2cccc3c(S(=O)(=O)N4CCCC4C(=O)O)ccc1c23 (stereo unspecified),37*,-2,1,i,96,182,22*,24*,
CC(C)CCNC(=O)c1cnn2c(C(F)(F)F)cc(-c3ccco3)nc12,-1,1,8,i,93,244,.,.,
CN1CCN(C2CN(C3CCCC3)S(=O)(=O)C2)CC1 (stereo unspecified),0,.,.,.,.,.,.,.,
CCCc1c(C(=O)Nc2ccc(F)cc2C)cnn1-c1ccccc1,0,2,1,i,87,263,.,.,
O=C1OCC2=C1C(c1ccc(F)cc1)c1cc3c(cc1N2)OCO3 (stereo unspecified),3,.,2,.,.,.,.,.,
CCNC(=S)Nc1ccc2c(c1)c(=O)n(C)n2CC=C(C)C,46*,.,.,.,.,.,31*,33*,
CCOC(=O)N1CCN(C(=O)COC(=O)c2ccccc2NCCO)CC1,25*,-4,13,?,95,668,28*,38*,
CCCCCCCNC(=O)COc1ccc2c(c1)C(=O)CC(C)(C)O2,-5,-1,0,i,105,307,.,.,
Cc1nc2sc(C#N)c(N)c2c2c1CCCC2,15*,5,-4,i,90,315,15*,22*,
S=c1[nH]nc(C2CCCCC2)n1/N=C/c1cccc(Br)c1,0,2,-1,i,97,313,.,.,
CCc1cc(=O)oc2cc(OC(=O)CN3C(=O)NC4(CCCC4)C3=O)ccc12,97*,4,-3,i,109,185,60*,68*,
O=C(OC12CCCN(C1)/C(=C/c1cccnc1)C2)c1ccco1 (stereo unspecified),0,.,.,.,.,.,.,.,
COc1cccc(NC(=O)COc2coc(CN3CCc4ccccc4C3)cc2=O)c1,0,1,-2,i,89,164,.,.,
CN1C=CC(=CC=C2C=CC(=O)C=C2)C=C1,50*,-4,0,i,93,130,12,14*,
COCCCNC(=O)COc1cc2c(c3oc(=O)c(C)c(C)c13)CCC(C)(C)O2,18*,0,-1,i,88,192,-94,-74,
Nc1ccc2c(c1)nnn2-c1ccccc1,31*,0,-4,i,89,391,45*,44*,
COc1ccc(-c2cc(C(=O)N/N=C/c3cccnc3)c3cc(C)cc(C)c3n2)cc1,112*,-4,1,i,108,304,-313,-285,
SMILES,proKLK7 act,MIN6 prolif,V-ATPase pH,Rce1 inh,CR mimetic SO,T cell HTS,proKLK7 act conf,EDANS-DABCYL int,others
Cc1cc(Cl)ccc1OCC(=O)OCC(=O)NC1CCS(=O)(=O)C1 (stereo unspecified),0,4,-6,.,105,382,.,.,
O=C(CSCc1c(F)cccc1Cl)NCc1ccco1,0,2,0,i,94,162,.,.,
Cc1cc(C)n2cc(CSc3nnnn3C)nc2n1,3,-2,-1,i,98,736,.,.,
Cc1cc(Nc2cccc(Cl)c2)nc(-c2ccccc2O)n1,265*,-7,5,i,96,312,77*,105*,
COc1ccc(OC)c(NC(=O)c2cc(S(=O)(=O)NCc3ccco3)ccc2F)c1,13*,-1,4,i,91,151,-1,1,
CNc1cncc(-c2cc(OC)c(OC)c(OC)c2)n1,25*,.,.,.,.,.,16*,22*,
CNc1cncc(-c2cccc(O)c2)n1,37*,.,.,.,.,.,35*,36*,
COC(=O)c1ccc(NC(=O)CN(c2ccc(C)cc2)S(=O)(=O)c2c(C)nn(C)c2C)cc1,0,1,-1,i,90,345,.,.,
CCc1cc2c(=O)c(-c3nc4ccccc4n3C)c(C)oc2c(CN(CC)CC)c1O,16*,-1,-3,i,102,426,11,11*,
CCCc1nnc(SCC(=O)NC2CC2)n1CC,0,-1,8,i,117,278,.,.,
COc1ccc(C2=Nc3ccccc3C2(O)CCN2C(=O)c3ccccc3C2=O)cc1 (stereo unspecified),16*,.,3,.,.,.,22*,22*,
COc1ccc2c(c1)CCN(C(=O)CCl)C2C1C(=O)CCCC1=O (stereo unspecified),0,-2,-3,i,95,173,.,.,
CC(=O)OCC(=O)Nc1ccc(N=Nc2ccccc2)cc1,-1,0,-1,i,105,186,.,.,
CCN=C1NC(c2cccc(F)c2)C(C(=O)OC)=C(C)N1Cc1ccccc1C(F)(F)F (stereo unspecified),-1,.,.,.,.,.,.,.,
O=C(CN1C(=O)NC2(CCCC2)C1=O)Oc1ccc2ccc(=O)oc2c1,67*,4,-5,.,105,518,63*,72*,
CC(=O)Nc1cccc(-c2cccc3nccn23)c1,18*,.,.,.,.,.,24*,27*,

# Source: PubChem BioAssay
